The M2OR odorant receptor database

Columns and labels:
Details in all cases: stereoisomer not certain
[1] = target: T1, UniProt Q8VGU3
T1 sequence (whole entry): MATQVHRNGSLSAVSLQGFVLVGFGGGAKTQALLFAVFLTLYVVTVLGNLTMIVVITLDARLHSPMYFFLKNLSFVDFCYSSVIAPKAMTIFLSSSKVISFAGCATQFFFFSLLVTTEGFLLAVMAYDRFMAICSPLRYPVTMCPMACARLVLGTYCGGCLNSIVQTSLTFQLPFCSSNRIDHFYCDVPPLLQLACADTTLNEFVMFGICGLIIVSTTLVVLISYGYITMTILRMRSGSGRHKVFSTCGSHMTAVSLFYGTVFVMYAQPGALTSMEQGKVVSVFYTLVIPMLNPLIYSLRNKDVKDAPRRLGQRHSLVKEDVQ
Outline: (§1)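 Assay methods differ from source to source, frequently being transient luciferase assays in mammalian cell lines. For each receptor–molecule pair, the label responsive (active) applies when the original authors judged the measured signal statistically different from baseline, and non-responsive (inactive) applies otherwise.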

[2] = target: T2, UniProt Q8VGV7
T2 sequence (whole entry): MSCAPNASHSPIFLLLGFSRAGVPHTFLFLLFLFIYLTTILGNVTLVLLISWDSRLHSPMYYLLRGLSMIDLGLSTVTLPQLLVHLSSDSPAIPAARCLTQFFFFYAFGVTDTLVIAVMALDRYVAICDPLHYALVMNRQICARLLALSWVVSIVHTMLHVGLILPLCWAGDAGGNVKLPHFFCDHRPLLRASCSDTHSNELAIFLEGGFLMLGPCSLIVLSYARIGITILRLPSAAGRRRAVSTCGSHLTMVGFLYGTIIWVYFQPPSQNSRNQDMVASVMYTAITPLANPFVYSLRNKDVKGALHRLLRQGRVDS
Outline: as §1

[3] = target: T3, UniProt Q8VGX3
T3 sequence (whole entry): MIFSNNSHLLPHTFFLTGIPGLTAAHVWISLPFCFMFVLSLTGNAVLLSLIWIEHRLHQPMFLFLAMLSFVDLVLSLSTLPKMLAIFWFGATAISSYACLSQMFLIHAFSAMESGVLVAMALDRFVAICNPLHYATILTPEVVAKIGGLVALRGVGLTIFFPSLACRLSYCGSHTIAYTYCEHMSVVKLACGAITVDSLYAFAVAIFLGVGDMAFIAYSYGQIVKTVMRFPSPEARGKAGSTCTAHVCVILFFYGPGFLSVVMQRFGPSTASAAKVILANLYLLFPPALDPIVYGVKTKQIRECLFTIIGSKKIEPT
Outline: as §1

[4] = target: T4, UniProt Q8VGX5
T4 sequence (whole entry): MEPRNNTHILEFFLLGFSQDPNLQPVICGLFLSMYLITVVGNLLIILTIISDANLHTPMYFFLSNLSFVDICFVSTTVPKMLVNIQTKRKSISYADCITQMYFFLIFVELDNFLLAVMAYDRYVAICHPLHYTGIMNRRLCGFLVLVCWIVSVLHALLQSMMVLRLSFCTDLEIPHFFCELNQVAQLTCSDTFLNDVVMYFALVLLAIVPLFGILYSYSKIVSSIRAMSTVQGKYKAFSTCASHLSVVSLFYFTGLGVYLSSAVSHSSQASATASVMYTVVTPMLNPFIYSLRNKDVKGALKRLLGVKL
Outline: as §1

[5] = target: T5, UniProt Q8VGW5
T5 sequence (whole entry): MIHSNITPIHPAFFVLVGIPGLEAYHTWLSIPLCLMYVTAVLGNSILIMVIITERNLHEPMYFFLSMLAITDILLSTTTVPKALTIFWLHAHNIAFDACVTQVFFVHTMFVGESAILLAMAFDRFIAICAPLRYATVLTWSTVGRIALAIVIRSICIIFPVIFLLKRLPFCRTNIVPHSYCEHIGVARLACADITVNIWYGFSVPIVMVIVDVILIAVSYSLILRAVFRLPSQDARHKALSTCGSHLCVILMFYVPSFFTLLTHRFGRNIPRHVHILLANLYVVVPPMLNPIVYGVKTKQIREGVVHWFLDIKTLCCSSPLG
Outline: as §1

[6] = target: T6, UniProt Q8VGM2
T6 sequence (whole entry): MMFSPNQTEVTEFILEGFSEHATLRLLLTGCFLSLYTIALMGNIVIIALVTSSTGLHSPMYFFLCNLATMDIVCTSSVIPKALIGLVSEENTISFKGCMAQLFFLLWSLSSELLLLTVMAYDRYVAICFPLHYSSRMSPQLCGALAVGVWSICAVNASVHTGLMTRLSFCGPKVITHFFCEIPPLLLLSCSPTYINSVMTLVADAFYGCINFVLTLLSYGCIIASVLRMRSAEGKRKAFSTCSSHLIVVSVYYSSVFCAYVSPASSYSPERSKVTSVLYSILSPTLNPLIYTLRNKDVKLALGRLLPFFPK
Outline: as §1

[7] = target: T7, UniProt Q8VGP6
T7 sequence (whole entry): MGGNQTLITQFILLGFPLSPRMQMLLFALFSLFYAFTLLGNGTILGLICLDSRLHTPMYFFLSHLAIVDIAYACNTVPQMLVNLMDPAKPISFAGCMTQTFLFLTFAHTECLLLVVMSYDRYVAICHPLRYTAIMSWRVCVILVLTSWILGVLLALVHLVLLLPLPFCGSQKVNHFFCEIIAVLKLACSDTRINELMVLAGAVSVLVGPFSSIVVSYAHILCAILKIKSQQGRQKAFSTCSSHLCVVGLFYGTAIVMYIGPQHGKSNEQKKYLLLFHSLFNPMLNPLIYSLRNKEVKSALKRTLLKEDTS
Outline: as §1

[8] = target: T8, UniProt Q8VGQ3
T8 sequence (whole entry): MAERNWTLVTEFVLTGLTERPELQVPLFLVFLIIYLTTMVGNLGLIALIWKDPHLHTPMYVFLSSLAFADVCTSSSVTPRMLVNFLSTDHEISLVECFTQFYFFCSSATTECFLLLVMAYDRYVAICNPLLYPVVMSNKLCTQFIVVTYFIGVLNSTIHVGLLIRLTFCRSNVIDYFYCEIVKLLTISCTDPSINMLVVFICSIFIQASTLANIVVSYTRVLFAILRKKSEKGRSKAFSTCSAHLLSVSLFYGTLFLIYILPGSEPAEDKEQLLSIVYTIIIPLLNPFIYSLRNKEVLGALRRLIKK
Outline: as §1

[9] = target: T9, UniProt Q8VGT4
T9 sequence (whole entry): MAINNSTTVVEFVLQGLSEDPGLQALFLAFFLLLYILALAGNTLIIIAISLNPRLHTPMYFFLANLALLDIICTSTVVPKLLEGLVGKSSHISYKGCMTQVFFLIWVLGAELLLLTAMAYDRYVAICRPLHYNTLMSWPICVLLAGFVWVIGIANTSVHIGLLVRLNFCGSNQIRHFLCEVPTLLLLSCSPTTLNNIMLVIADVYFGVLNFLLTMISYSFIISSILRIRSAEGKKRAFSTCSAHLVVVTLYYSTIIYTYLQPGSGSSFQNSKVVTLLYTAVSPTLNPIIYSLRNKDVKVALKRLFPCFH
Outline: as §1

[10] = target: T10, UniProt Q8VGV1
T10 sequence (whole entry): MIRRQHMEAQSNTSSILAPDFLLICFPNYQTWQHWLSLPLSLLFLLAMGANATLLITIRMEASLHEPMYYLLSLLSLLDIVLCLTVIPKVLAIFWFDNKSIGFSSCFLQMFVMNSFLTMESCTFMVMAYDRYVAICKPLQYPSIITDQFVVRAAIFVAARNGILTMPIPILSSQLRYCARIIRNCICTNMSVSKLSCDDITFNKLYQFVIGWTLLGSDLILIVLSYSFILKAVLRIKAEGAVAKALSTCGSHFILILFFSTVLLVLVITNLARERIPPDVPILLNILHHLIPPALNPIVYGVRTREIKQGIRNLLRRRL
Outline: as §1

Measured: odorant receptor agonist call

COc1nccnc1C(C)C
inactive: [1] | [2] | [3] | [4]

CC(=O)C1(C)CC2=C(CCCC2(C)C)CC1C (stereo not given)
active: [2]
inactive: [1] | [3] | [4]

O=C(O)C1CCC1
inactive: [1] | [2] | [3] | [4]

CCC(C)O (stereo not given)
inactive: [1] | [2] | [3] | [4]

O=C([O-])CCCCCCCC(=O)[O-].[H+].[H+]
inactive: [1] | [2] | [5] | [3] | [4]

CCCCOC(=O)C(C)OC(=O)CCC (stereo not given)
inactive: [6] | [7] | [8] | [9] | [10] | [4]

CCCCCCC(=O)[O-].[H+]
not listed: [1] | [2] | [3]
inactive: all other assays above

CCOC(=O)C(C)CC (stereo not given)
inactive: [1] | [2] | [3] | [4]

CC(=O)OCc1ccccc1
active: [7] | [4]
not listed: [5]
inactive: all other assays above

CC(C)CCN
inactive: [1] | [2] | [3] | [4]

CCCCCCC=CC=O
inactive: [1] | [2] | [3] | [4]

CCCC=O
inactive: [1] | [2] | [3]
active: [4]

CCCCCCCCCCCO
inactive: [1] | [2] | [3] | [4]

CCCCCCCCCC=CC=O
inactive: [1] | [2] | [3] | [4]

CCCCCOC(=O)CC
inactive: [1] | [2] | [3] | [4]

CCCCCOC(=O)CCCCC
not listed: [5]
inactive: all other assays above
